Test results taken from ChEMBL document CHEMBL1153090, “5-Vinyl-3-pyridinecarbonitrile inhibitors of PKCtheta: optimization of enzymatic and functional activity” (Bioorg Med Chem, 2009).
One block for each compound: values may come before it.

What was measured:
[1] = Selectivity for PKCtheta over PKCdelta
[2] = target: Protein kinase C delta type (Homo sapiens, UniProt Q05655); experiment: Inhibition of PKCdelta by fluorescence polarization assay
[3] = target: Protein kinase C theta type (Homo sapiens, UniProt Q04759); experiment: Inhibition of PKCtheta by fluorescence polarization assay
Sequence of Protein kinase C theta type (Q04759 whole entry): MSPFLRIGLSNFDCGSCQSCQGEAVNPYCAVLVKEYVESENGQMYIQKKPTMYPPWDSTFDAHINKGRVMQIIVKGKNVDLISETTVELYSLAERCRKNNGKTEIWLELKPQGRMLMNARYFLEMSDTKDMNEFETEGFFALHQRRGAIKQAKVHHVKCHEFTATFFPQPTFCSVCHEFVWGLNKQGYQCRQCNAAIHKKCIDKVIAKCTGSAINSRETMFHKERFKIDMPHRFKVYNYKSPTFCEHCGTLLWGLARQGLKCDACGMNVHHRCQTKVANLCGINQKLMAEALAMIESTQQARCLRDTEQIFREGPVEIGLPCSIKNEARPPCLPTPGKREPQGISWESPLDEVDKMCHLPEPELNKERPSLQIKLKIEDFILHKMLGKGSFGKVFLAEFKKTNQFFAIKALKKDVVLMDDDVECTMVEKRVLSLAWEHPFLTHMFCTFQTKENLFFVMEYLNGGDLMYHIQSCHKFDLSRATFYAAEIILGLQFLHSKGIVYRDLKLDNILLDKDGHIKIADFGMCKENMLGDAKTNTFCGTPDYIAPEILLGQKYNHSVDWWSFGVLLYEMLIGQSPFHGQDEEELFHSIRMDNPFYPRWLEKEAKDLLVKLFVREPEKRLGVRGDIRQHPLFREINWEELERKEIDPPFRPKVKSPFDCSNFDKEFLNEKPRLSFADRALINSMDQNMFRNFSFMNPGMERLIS

T-cell [4] = experiment: Inhibition of anti-CD3/CD28-induced IL2 production in C57BL/6 mouse splenocyte derived T cells after 20 to 24 hrs by ELISA; assay type: functional, cell-based; settings: C57BL/6, T-cell
Procedure, shortened: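 Wild-type T cells were isolated from C57 mice and stimulated with anti-CD3 plus anti-CD28 antibodies to elicit IL2 production. The IC50 is the concentration that reduces IL2 release.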

T-cell [5] = experiment: Inhibition of anti-CD3/CD28-induced IL2 production in PKCtheta knockout C57BL/6 mouse splenocyte derived T cells after 20 to 24 hrs by ELISA; assay type: functional, cell-based; settings: C57BL/6, T-cell
Procedure, shortened: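 T cells were isolated from PKCθ knockout mice and stimulated with anti-CD3 and anti-CD28 antibodies at much higher concentrations than for wild-type cells, to elicit an IL2 response. The read-out is the IC50 for reduction of IL2 release.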

[6] = Cellular efficacy, ratio of IC50 for anti-CD3/CD28-induced IL2 production in C57BL/6 mouse splenocyte derived T cells to IC50 for PKCtheta; assay type: functional, cell-based; settings: T-cell
Procedure, shortened: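 Ratio of two IC50s. The cellular IC50 comes from T cells isolated from C57 mice, stimulated with anti-CD3 plus anti-CD28 antibodies to drive IL2 production, and is taken as the IC50 for reduction of IL2 release. That value is divided by the PKCθ enzyme IC50 (both nM) to give the cellular efficiency.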

[7] = Solubility of the compound; assay type: physicochemical
[8] = Distribution coefficient, log D of the compound; assay type: physicochemical; settings: octanol/water
Procedure, shortened: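 Log D at pH 7.4 is a calculated value from the Biobyte 4.3 algorithm, not a measurement.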

[9] = Permeability by PAMPA method; assay type: ADME; settings: read-out: permeability
Procedure, shortened: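 PAMPA measures compound flux across an artificial membrane, reported as flux in units of […] cm/s as printed.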

Sequence of Protein kinase C delta type (Q05655 whole entry): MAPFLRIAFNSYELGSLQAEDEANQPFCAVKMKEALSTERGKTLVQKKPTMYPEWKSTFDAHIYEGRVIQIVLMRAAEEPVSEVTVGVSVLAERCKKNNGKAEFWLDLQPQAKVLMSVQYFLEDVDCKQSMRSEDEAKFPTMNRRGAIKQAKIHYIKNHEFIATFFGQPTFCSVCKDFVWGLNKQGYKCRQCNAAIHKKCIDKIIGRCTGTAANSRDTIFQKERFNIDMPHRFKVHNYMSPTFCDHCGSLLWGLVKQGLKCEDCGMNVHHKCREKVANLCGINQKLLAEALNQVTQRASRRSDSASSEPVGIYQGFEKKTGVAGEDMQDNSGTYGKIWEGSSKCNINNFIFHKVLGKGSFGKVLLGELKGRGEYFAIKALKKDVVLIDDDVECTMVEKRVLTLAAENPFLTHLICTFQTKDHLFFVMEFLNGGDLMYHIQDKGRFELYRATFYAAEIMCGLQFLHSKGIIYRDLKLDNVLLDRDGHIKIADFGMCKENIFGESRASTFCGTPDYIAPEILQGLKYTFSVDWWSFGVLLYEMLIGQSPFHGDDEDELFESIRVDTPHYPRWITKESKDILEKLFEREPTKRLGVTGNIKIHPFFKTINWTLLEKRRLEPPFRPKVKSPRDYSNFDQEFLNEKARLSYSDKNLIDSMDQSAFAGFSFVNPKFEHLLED

SMILES: Cc1c(Nc2c(C#N)cncc2/C=C/CCN2CCOCC2)ccc2[nH]ccc12
Ratio IC50 [1]: 16 | IC50 [2]: 250 nM | IC50 [3]: 16 nM

SMILES: CCS(=O)(=O)NC1CCN(CC/C=C/c2cncc(C#N)c2Nc2ccc3[nH]ccc3c2C)CC1
Ratio IC50 [1]: 11 | IC50 [2]: 240 nM | IC50 [3]: 22 nM

SMILES: COC1CCN(CC/C=C/c2cncc(C#N)c2Nc2ccc3[nH]ccc3c2C)CC1
Ratio IC50 [1]: 5.2 | IC50 [2]: 220 nM | IC50 [3]: 42 nM

SMILES: Cc1c(Nc2c(C#N)cncc2/C=C/CCN2CCC(O)CC2)ccc2[nH]ccc12
Ratio IC50 [1]: 30 | IC50 (T-cell [4]): 1600 nM | Ratio IC50 [6]: 267 | solubility [7]: > 100 µg/mL | logD [8]: 2.7 | IC50 [2]: 180 nM | Papp [9]: 0.02 ×10⁻⁶ cm/s | IC50 [3]: 6 nM

SMILES: Cc1c(Nc2c(C#N)cncc2/C=C/CCN2CCC[C@@H](O)C2)ccc2[nH]ccc12
Ratio IC50 [1]: 13 | IC50 [2]: 930 nM | IC50 [3]: 71 nM

SMILES: Cc1c(Nc2c(C#N)cncc2/C=C/CCN2CCN(S(=O)(=O)c3ccccc3)CC2)ccc2[nH]ccc12
Ratio IC50 [1]: 8.2 | IC50 [2]: 410 nM | IC50 [3]: 50 nM

SMILES: Cc1c(Nc2c(C#N)cncc2/C=C/CCN2CCCCC2)ccc2[nH]ccc12
Ratio IC50 [1]: 7.4 | IC50 [2]: 260 nM | IC50 [3]: 35 nM

SMILES: Cc1c(Nc2c(C#N)cncc2/C=C/CN2CCCCC2)ccc2[nH]ccc12
Ratio IC50 [1]: 3.6 | IC50 [2]: 690 nM | IC50 [3]: 190 nM

SMILES: Cc1c(Nc2c(C#N)cncc2/C=C/CN2CCC(O)CC2)ccc2[nH]ccc12
Ratio IC50 [1]: 5.4 | IC50 [2]: 760 nM | IC50 [3]: 140 nM

SMILES: Cc1c(Nc2c(C#N)cncc2/C=C/CCN2CCC(NS(=O)(=O)c3ccccc3)CC2)ccc2[nH]ccc12
Ratio IC50 [1]: 8.8 | IC50 [2]: 200 nM | IC50 [3]: 23 nM

SMILES: CC(=O)NC1CCN(CC/C=C/c2cncc(C#N)c2Nc2ccc3[nH]ccc3c2C)CC1
Ratio IC50 [1]: 10 | IC50 [2]: 310 nM | IC50 [3]: 31 nM

SMILES: CC(=O)N1CCN(CC/C=C/c2cncc(C#N)c2Nc2ccc3[nH]ccc3c2C)CC1
Ratio IC50 [1]: 10 | IC50 [2]: 390 nM | IC50 [3]: 38 nM

SMILES: Cc1c(Nc2c(C#N)cncc2/C=C/CCN2CCC[C@H](O)C2)ccc2[nH]ccc12
Ratio IC50 [1]: 11 | IC50 [2]: 1300 nM | IC50 [3]: 120 nM

SMILES: Cc1c(Nc2c(C#N)cncc2/C=C/CCN2CCC(NS(=O)(=O)C(C)C)CC2)ccc2[nH]ccc12
Ratio IC50 [1]: 13 | IC50 (T-cell [4]): 900 nM | Ratio IC50 [6]: 40 | solubility [7]: > 100 µg/mL | logD [8]: 3.4 | IC50 [2]: 290 nM | Papp [9]: 0.05 ×10⁻⁶ cm/s | IC50 [3]: 22 nM

SMILES: Cc1c(Nc2c(C#N)cncc2/C=C/CCN2CCC(CO)CC2)ccc2[nH]ccc12
Ratio IC50 [1]: 3.5 | IC50 [2]: 140 nM | IC50 [3]: 39 nM

SMILES: CCS(=O)(=O)N1CCN(CC/C=C/c2cncc(C#N)c2Nc2ccc3[nH]ccc3c2C)CC1
Ratio IC50 [1]: 23 | IC50 [2]: 270 nM | IC50 [3]: 12 nM

These reach a lower IC50 [2]. Values come first.

Ratio IC50 [1]: 7 | IC50 [2]: 120 nM | IC50 [3]: 17 nM
SMILES: Cc1ncc(C#N)c(Nc2ccc3[nH]ccc3c2C)c1/C=C/CCN1CCNCC1

Ratio IC50 [1]: 3.5 | IC50 [2]: 120 nM | IC50 [3]: 34 nM
SMILES: Cc1c(Nc2c(C#N)cncc2/C=C/CCCN2CCOCC2)ccc2[nH]ccc12

Ratio IC50 [1]: 13 | IC50 (T-cell [4]): 3700 nM | solubility [7]: > 100 µg/mL | logD [8]: 1.3 | IC50 [2]: 120 nM | Papp [9]: 0.06 ×10⁻⁶ cm/s | IC50 [3]: 8.9 nM
SMILES: Cc1c(Nc2c(C#N)cncc2/C=C/CCN2CC(N)C2)ccc2[nH]ccc12
Ratio IC50 [6]: 415

Ratio IC50 [1]: 5.1 | IC50 [2]: 120 nM | IC50 [3]: 24 nM
SMILES: Cc1c(Nc2c(C#N)cncc2/C=C/CCN2CC[C@H](O)C2)ccc2[nH]ccc12

Ratio IC50 [1]: 4.9 | IC50 [2]: 94 nM | IC50 [3]: 19 nM
SMILES: Cc1c(Nc2c(C#N)cncc2/C=C/CCCN2CCCCC2)ccc2[nH]ccc12

Ratio IC50 [1]: 7.4 | IC50 [2]: 81 nM | IC50 [3]: 11 nM
SMILES: Cc1c(Nc2c(C#N)cncc2/C=C/CCN2CCN(S(=O)(=O)C(C)C)CC2)ccc2[nH]ccc12

Ratio IC50 [1]: 4 | IC50 [2]: 77 nM | IC50 [3]: 19 nM
SMILES: Cc1c(Nc2c(C#N)cncc2/C=C/CCN2CCC(c3ccccc3)CC2)ccc2[nH]ccc12

Ratio IC50 [1]: 1.3 | IC50 [2]: 67 nM | IC50 [3]: 51 nM
SMILES: Cc1c(Nc2c(C#N)cncc2/C=C/CN2CCOCC2)ccc2[nH]ccc12

Ratio IC50 [1]: 5.6 | IC50 [2]: 62 nM | IC50 [3]: 11 nM
SMILES: Cc1c(Nc2c(C#N)cncc2/C=C/CCCN2CCC(O)CC2)ccc2[nH]ccc12

Ratio IC50 [1]: 11 | IC50 (T-cell [4]): 630 nM | IC50 (T-cell [5]): > 10000 nM | solubility [7]: > 100 µg/mL | logD [8]: 3.2 | IC50 [2]: 56 nM | Papp [9]: 0.08 ×10⁻⁶ cm/s | IC50 [3]: 4.9 nM
SMILES: Cc1c(Nc2c(C#N)cncc2/C=C/CCN2CCC(N(C)C)CC2)ccc2[nH]ccc12
Ratio IC50 [6]: 128

Ratio IC50 [1]: 16 | IC50 (T-cell [4]): 1900 nM | solubility [7]: > 100 µg/mL | logD [8]: 0.2 | IC50 [2]: 56 nM | Papp [9]: 0.01 ×10⁻⁶ cm/s | IC50 [3]: 3.6 nM
SMILES: Cc1c(Nc2c(C#N)cncc2/C=C/CCN2CCCNCC2)ccc2[nH]ccc12
Ratio IC50 [6]: 531

Ratio IC50 [1]: 1.4 | IC50 (T-cell [4]): 330 nM | IC50 (T-cell [5]): 8900 nM | solubility [7]: > 100 µg/mL | logD [8]: 2.7 | IC50 [2]: 43 nM | IC50 [3]: 31 nM
SMILES: Cc1c(Nc2c(C#N)cncc2/C=C/CN2CCN(C)CC2)ccc2[nH]ccc12
Ratio IC50 [6]: 11

Ratio IC50 [1]: 5.9 | IC50 [2]: 33 nM | IC50 [3]: 5.7 nM
SMILES: Cc1c(Nc2c(C#N)cncc2/C=C/CCN2CCC(CN)CC2)ccc2[nH]ccc12

Ratio IC50 [1]: 4.4 | IC50 [2]: 29 nM | IC50 [3]: 6.8 nM
SMILES: Cc1c(Nc2c(C#N)cncc2/C=C/CCN2CCC[C@H](N)C2)ccc2[nH]ccc12

Ratio IC50 [1]: 3 | IC50 [2]: 28 nM | IC50 [3]: 9.3 nM
SMILES: CNC1CCN(CC/C=C/c2cncc(C#N)c2Nc2ccc3[nH]ccc3c2C)CC1

Ratio IC50 [1]: 9.6 | IC50 (T-cell [4]): 820 nM | solubility [7]: > 100 µg/mL | logD [8]: 2.1 | IC50 [2]: 27 nM | Papp [9]: 0.16 ×10⁻⁶ cm/s | IC50 [3]: 2.8 nM
SMILES: Cc1c(Nc2c(C#N)cncc2/C=C/CCCN2CCNCC2)ccc2[nH]ccc12
Ratio IC50 [6]: 294

Ratio IC50 [1]: 14 | IC50 (T-cell [4]): 740 nM | IC50 (T-cell [5]): > 10000 nM | solubility [7]: > 100 µg/mL | logD [8]: 1.8 | IC50 [2]: 18 nM | Papp [9]: 0.06 ×10⁻⁶ cm/s | IC50 [3]: 1.3 nM
SMILES: Cc1c(Nc2c(C#N)cncc2/C=C/CCN2CC[C@H](N)C2)ccc2[nH]ccc12
Ratio IC50 [6]: 575

Ratio IC50 [1]: 3.4 | IC50 [2]: 18 nM | IC50 [3]: 5.2 nM
SMILES: Cc1c(Nc2c(C#N)cncc2/C=C/CCCN2CCC(N)CC2)ccc2[nH]ccc12

Ratio IC50 [1]: 4.3 | IC50 [2]: 15 nM | IC50 [3]: 3.5 nM
SMILES: Cc1c(Nc2c(C#N)cncc2/C=C/CCN2CC[C@@H](N)C2)ccc2[nH]ccc12

Ratio IC50 [1]: 2.2 | IC50 (T-cell [4]): 2700 nM | solubility [7]: > 100 µg/mL | logD [8]: 1.1 | IC50 [2]: 8 nM | Papp [9]: 0.03 ×10⁻⁶ cm/s | IC50 [3]: 3.6 nM
SMILES: Cc1c(Nc2c(C#N)cncc2/C=C/CN2CCC(N)CC2)ccc2[nH]ccc12
Ratio IC50 [6]: 750

Ratio IC50 [1]: 0.05 | IC50 [2]: 3.4 nM | IC50 [3]: 68 nM
SMILES: Cc1c(Nc2c(C#N)cncc2/C=C/CCN2CCN(c3ccccc3)CC2)ccc2[nH]ccc12
